The record followed here is ChEMBL document CHEMBL1141088, “A new pyridazine series of GABAA alpha5 ligands” (J Med Chem, 2005).

Test [1] has as its target T1, GABA-A receptor; alpha-5/beta-3/gamma-2 (Homo sapiens, UniProt P18507+P28472+P31644).
T1 sequence (P18507 whole entry): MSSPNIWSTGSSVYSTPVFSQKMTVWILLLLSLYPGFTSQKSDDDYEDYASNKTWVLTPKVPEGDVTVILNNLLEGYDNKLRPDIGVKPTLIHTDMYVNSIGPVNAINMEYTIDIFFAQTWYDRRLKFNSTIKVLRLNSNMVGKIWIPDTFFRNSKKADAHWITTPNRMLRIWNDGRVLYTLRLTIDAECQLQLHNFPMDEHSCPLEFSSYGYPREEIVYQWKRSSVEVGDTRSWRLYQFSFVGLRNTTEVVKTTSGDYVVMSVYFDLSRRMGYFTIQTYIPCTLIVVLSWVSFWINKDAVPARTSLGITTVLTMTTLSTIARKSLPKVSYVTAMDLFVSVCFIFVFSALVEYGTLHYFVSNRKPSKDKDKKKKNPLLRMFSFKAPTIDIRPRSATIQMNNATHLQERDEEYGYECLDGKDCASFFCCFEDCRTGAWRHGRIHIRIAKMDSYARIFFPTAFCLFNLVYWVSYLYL
T1 sequence (P28472 whole entry): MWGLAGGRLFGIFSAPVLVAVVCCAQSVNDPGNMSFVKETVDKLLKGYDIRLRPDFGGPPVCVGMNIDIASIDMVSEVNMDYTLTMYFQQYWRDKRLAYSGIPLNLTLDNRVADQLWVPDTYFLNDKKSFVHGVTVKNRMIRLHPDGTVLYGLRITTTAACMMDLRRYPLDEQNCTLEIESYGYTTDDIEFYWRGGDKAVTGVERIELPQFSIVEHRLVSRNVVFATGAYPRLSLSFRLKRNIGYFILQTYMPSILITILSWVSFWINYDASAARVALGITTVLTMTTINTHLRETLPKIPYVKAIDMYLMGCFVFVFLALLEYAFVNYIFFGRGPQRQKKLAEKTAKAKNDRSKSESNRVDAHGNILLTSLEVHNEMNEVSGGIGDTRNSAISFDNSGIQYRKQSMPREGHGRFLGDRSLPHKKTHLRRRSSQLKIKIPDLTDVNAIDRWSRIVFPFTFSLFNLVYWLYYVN
T1 sequence (P31644 whole entry): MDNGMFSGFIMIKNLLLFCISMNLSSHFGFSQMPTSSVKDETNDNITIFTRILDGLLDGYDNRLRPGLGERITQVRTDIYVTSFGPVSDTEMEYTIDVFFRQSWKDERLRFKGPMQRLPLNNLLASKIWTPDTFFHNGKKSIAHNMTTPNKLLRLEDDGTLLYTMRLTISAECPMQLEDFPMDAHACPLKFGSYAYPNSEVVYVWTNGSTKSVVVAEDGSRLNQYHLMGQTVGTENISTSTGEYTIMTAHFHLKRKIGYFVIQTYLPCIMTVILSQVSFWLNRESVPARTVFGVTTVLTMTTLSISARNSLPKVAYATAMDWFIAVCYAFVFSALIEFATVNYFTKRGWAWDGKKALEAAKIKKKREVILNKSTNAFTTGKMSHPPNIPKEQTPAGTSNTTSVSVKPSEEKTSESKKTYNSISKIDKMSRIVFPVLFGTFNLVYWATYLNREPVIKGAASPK
The test is described as follows: Negative logarithm of effective concentration against GABA-A alpha-5-beta-3-gamma-2 receptor. The test is classed as protein-complex assay. Summed up:
(§1)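 Whole-cell patch clamp of L(tk-) cells stably expressing human α1, α3 or α5 β3γ2s, perfused with bicarbonate saline pH 7.2, CsCl pipette solution pH 7.3. Drugs applied by double-barrelled pipette; GABA in 5 s pulses at 30 s intervals. Modulation measured against a GABA EC20 set for each cell; curves fitted to a Hill equation.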

For test [2], the target named is T2, GABA-A receptor; alpha-5/beta-3/gamma-2 (Homo sapiens) (UniProt P18507+P28472+P31644). The test is described as follows: Efficacy at GABAA alpha-5-beta-3-gamma-2 receptor expressed in mouse fibroblast L(tk-) cells measured at 300 nM derived from at least three plates/day screened over a minimum of 2 days. In kind it is functional, cell-based. In outline: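 FRET membrane-potential (VIPR) assay in L(tk-) cells with receptor expression induced 24 h by 1 µM dexamethasone. Dye-loaded 30 min in low-Cl- HEPES buffer pH 7.4: 4 µM CC2-DMPE, 1 µM DiSBAC2(3), 0.5 mM tartrazine. Basal read 8 s, compound at 300 nM, half-maximal GABA 22 s later, 1 Hz reads. Background-subtracted 460/580 nm ratio, normalized to DMCM as -100%.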

In test [3] the target is GABA-A receptor; alpha-3/beta-3/gamma-2 (Homo sapiens) (UniProt P18507+P28472+P34903). Briefly: Maximum inhibition of GABA EC20 response at GABA-A receptor alpha-3-beta-3-gamma-2,n=3. The test is classed as protein-complex assay. Summed up: as §1
In test [4] the target is T3, GABA-A receptor; alpha-1/beta-3/gamma-2 (Homo sapiens, UniProt P14867+P18507+P28472).
T3 sequence (P14867 whole entry): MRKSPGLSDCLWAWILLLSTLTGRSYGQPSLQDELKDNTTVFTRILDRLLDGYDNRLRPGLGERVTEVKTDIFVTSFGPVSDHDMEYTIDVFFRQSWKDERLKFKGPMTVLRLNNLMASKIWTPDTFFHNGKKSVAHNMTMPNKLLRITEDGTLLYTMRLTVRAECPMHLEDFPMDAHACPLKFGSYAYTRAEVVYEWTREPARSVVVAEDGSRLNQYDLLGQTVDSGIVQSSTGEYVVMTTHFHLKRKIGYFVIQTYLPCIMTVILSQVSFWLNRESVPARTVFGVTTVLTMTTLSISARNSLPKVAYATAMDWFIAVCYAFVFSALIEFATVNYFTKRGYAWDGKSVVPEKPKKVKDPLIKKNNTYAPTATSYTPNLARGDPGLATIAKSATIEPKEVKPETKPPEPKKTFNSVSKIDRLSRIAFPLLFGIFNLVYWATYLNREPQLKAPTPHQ
T3 sequence (P18507 whole entry): T1 sequence (P18507 whole entry)
T3 sequence (P28472 whole entry): T1 sequence (P28472 whole entry)
Briefly: Negative logarithm of effective concentration against GABA-A alpha-1-beta-3-gamma-2 receptor. The test is classed as protein-complex assay. In outline: as §1

Test [5] has as its target GABA-A receptor; alpha-1/beta-3/gamma-2 (Homo sapiens) (UniProt P14867+P18507+P28472). The test is described as follows: Maximum inhibition of GABA EC20 response at GABA-A receptor alpha-1-beta-3-gamma-2, n=4. In kind it is protein-complex assay. In outline: as §1
The target of test [6] is T2, GABA-A receptor; alpha-5/beta-3/gamma-2 (Homo sapiens). The test is described as follows: Maximum inhibition of GABA EC20 response at GABA-A receptor alpha-5-beta-3-gamma-2, n=4. In kind it is protein-complex assay. Summed up:
as §1

Test [7] has as its target T3, GABA-A receptor; alpha-1/beta-3/gamma-2. Briefly: Displacement of [3H]-Ro- 15-1788 binding from human recombinant Gamma-aminobutyric acid A receptor alpha-1-beta-3-gamma-2 expressed in mouse fibroblast L(tk-) cells (30 min at 24 degrees C, pH 7.4). In kind it is cell-based. Summed up: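 Membranes from L(tk-) cells stably expressing human α1, α3 or α5 β3γ2 in 50 mM Tris pH 7.4. [3H]Ro15-1788 at 1.8 nM final, 30 min at 24 °C. Nonspecific binding set with 10 µM flunitrazepam, total binding in 0.1% DMSO. Filtration, scintillation counting. Ki is mean ± SEM of ≥3 independent determinations.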

As usually defined, the EC50 is the midpoint of the concentration-response curve. Broadly, the Ki is the dissociation constant of the complex between target and ligand, obtained from inhibition or displacement.

With `N#Cc1cccc(-c2cnnc(-c3ccccc3)c2)c1`, the values for the EC50 in test [1] and in test [4] were 7.41 nM and 2.95 nM, respectively. The Efficacy in test [2] is -32. Also, the Maximum inhibition in test [3] was -16%; in test [5], -23%; in test [6] it was -37%. Moreover, in test [7], the Ki amounted to 7 nM.
